The source made the active and inactive calls. No cut-off for these calls is given here.
Columns and labels:
Mus musculus [1] = test: Protective effect against adenine-induced chronic renal failure in Kunming mouse assessed as reduction in interstitial fibrosis in kidney at 200 mg/kg, ig qd administered for 4 successive weeks by haematoxylin and eosin dye-based optical microscopic method; format: functional, organism-based
Method in brief: (§1)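 Kidneys were taken from male Kunming mice given an adenine diet plus oral melanin (100 or 200 mg kg–1), with or without Haikunshenxi capsule, ten per group. Histological sections were examined at 400× for glomeruli, tubules, adenine crystals, tubular atrophy and interstitial fibrosis.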

Mus musculus [2] = test: Protective effect against adenine-induced chronic renal failure in Kunming mouse assessed as nephridial iNOS levels at 200 mg/kg, ig qd administered for 4 successive weeks with haikunshenxi capsule (reference value: 1.98 +/- 0.12 U/mg); format: functional
Mus musculus [3] = test: Protective effect against adenine-induced chronic renal failure in ig dosed Kunming mouse assessed as decrease in nephridial iNOS levels administered as qd for 4 successive weeks with haikunshenxi capsule; format: functional, organism-based
Method in brief: (§2)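 CRF model made by chronic dietary adenine in male Kunming mice (20 ± 5 g); oral dosing at 100 or 200 mg kg–1, alone or with Haikunshenxi capsule; ten mice per group. Kidney tissue TNF-α, IL-1β and IL-6 measured as pg per mg protein, and iNOS activity as U mg–1 protein.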

Mus musculus [4] = test: Protective effect against adenine-induced chronic renal failure in ig dosed Kunming mouse assessed as increase in albumin levels in serum administered as qd for 4 successive weeks by bromocresol green colorimetric method; format: functional, organism-based
Method in brief: (§3)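 Adenine-fed CRF model in male Kunming mice (20 ± 5 g) housed at 18–20 °C on a 12 h light/dark cycle. Oral dosing at 100 or 200 mg kg–1, with or without Haikunshenxi capsule; ten mice per group. Serum creatinine, BUN, total protein and albumin measured, each group compared with the model group.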

Mus musculus [5] = test: Protective effect against adenine-induced chronic renal failure in Kunming mouse assessed as weight growth rate at 200 mg/kg, ig qd administered for 4 successive weeks with haikunshenxi capsule measured 24 hrs post last dose (reference value: 32.42 +/- 1.43%); format: functional
Method in brief: (§4)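 Male Kunming mice (20 ± 5 g) kept on a 12 h light/dark cycle at 18–20 °C on a standard diet. CRF induced by chronic dietary adenine. Test material given orally at 100 or 200 mg kg–1, alone or with Haikunshenxi capsule, alongside normal, model and capsule-only groups; ten mice per group. Weight growth rate recorded in %, kidney index in mg g–1.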

Mus musculus [6] = test: Protective effect against adenine-induced chronic renal failure in Kunming mouse assessed as appearance of complete kidney tubules at 100 mg/kg, ig qd administered for 4 successive weeks by haematoxylin and eosin dye-based optical microscopic method; format: functional, organism-based; method in brief: as §1
Mus musculus [7] = test: Protective effect against adenine-induced chronic renal failure in ig dosed Kunming mouse assessed as decrease in serum creatinine levels administered as qd for 4 successive weeks with haikunshenxi capsule by picric acid colorimetric method; format: functional, organism-based; method in brief: as §3
Mus musculus [8] = test: Protective effect against adenine-induced chronic renal failure in Kunming mouse assessed as nephridial iNOS levels at 200 mg/kg, ig qd administered for 4 successive weeks (reference value: 1.98 +/- 0.12 U/mg); format: functional
Mus musculus [9] = test: Protective effect against adenine-induced chronic renal failure in ig dosed Kunming mouse assessed as decrease in serum creatinine levels administered as qd for 4 successive weeks by picric acid colorimetric method; format: functional, organism-based; method in brief: as §3
Mus musculus [10] = test: Protective effect against adenine-induced chronic renal failure in Kunming mouse assessed as nephridial CAT levels at 100 mg/kg, ig qd administered for 4 successive weeks by visible spectrometry method (reference value: 44.13 +/- 1.25 U/mg); format: functional
Mus musculus [11] = test: Protective effect against adenine-induced chronic renal failure in Kunming mouse assessed as nephridial TNF-alpha levels at 200 mg/kg, ig qd administered for 4 successive weeks with haikunshenxi capsule (reference value: 250.15 +/- 8.10 pg/ml); format: functional
Mus musculus [12] = test: Protective effect against adenine-induced chronic renal failure in Kunming mouse assessed as kidney index at 100 mg/kg, ig qd administered for 4 successive weeks measured 24 hrs post last dose (reference value: 1.94 +/- 0.03 mg/g); format: functional
Method in brief: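 Male Kunming mice (20 ± 5 g) were housed on a 12 h light/dark cycle at 18–20 °C. Chronic renal failure was induced by long-term dietary adenine. The melanin was given orally at 100 or 200 mg kg–1, alone or with Haikunshenxi capsule as positive drug, with ten mice per group. Weight growth rate (%) and kidney index (mg g–1) were recorded.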

Mus musculus [13] = test: Protective effect against adenine-induced chronic renal failure in Kunming mouse assessed as reduction in number of adenine crystals in kidney at 200 mg/kg, ig qd administered for 4 successive weeks by haematoxylin and eosin dye-based optical microscopic method; format: functional, organism-based; method in brief: as §1
Mus musculus [14] = test: Protective effect against adenine-induced chronic renal failure in ig dosed Kunming mouse assessed as decrease in nephridial IL-1beta levels administered as qd for 4 successive weeks; format: functional, organism-based; method in brief: as §2
Mus musculus [15] = test: Protective effect against adenine-induced chronic renal failure in ig dosed Kunming mouse assessed as decrease in nephridial IL-1beta levels administered as qd for 4 successive weeks with haikunshenxi capsule; format: functional, organism-based; method in brief: as §2
Mus musculus [16] = test: Protective effect against adenine-induced chronic renal failure in ig dosed Kunming mouse assessed as increase in nephridial GSH-PX levels administered as qd for 4 successive weeks by colorimetric method; format: functional, organism-based
Method in brief: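 Male Kunming mice (20 ± 5 g) given dietary adenine to induce CRF, then dosed orally at 100 or 200 mg kg–1, with or without Haikunshenxi capsule; n = 10 per group. Kidney homogenate assayed for SOD and CAT (U mg–1 protein), GSH-Px (U L–1), GSH (mg g–1 protein) and MDA (nmol mL–1).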

Mus musculus [17] = test: Protective effect against adenine-induced chronic renal failure in ig dosed Kunming mouse assessed as decrease in blood urea nitrogen levels in serum administered as qd for 4 successive weeks by diacetyl oxime method; format: functional, organism-based; method in brief: as §3
Mus musculus [18] = test: Protective effect against adenine-induced chronic renal failure in Kunming mouse assessed as nephridial SOD levels at 200 mg/kg, ig qd administered for 4 successive weeks by hydroxylamine method (reference value: 30.45 +/- 1.12 U/mg); format: functional
Mus musculus [19] = test: Protective effect against adenine-induced chronic renal failure in Kunming mouse assessed as nephridial GSH levels at 200 mg/kg, ig qd administered for 4 successive weeks with haikunshenxi capsule by colorimetric method (reference value: 3.05 +/- 0.11 mg/g); format: functional
Mus musculus [20] = test: Protective effect against adenine-induced chronic renal failure in Kunming mouse assessed as weight growth rate at 200 mg/kg, ig qd administered for 4 successive weeks measured 24 hrs post last dose (reference value: 32.42 +/- 1.43%); format: functional; method in brief: as §4
Mus musculus [21] = test: Protective effect against adenine-induced chronic renal failure in Kunming mouse assessed as reduction in renal tubular atrophy at 200 mg/kg, ig qd administered for 4 successive weeks by haematoxylin and eosin dye-based optical microscopic method; format: functional, organism-based; method in brief: as §1
Mus musculus [22] = test: Protective effect against adenine-induced chronic renal failure in Kunming mouse assessed as nephridial CAT levels at 200 mg/kg, ig qd administered for 4 successive weeks with haikunshenxi capsule by visible spectrometry method (reference value: 44.13 +/- 1.25 U/mg); format: functional
Mus musculus [23] = test: Protective effect against adenine-induced chronic renal failure in Kunming mouse assessed as nephridial GSH levels at 200 mg/kg, ig qd administered for 4 successive weeks by colorimetric method (reference value: 3.05 +/- 0.11 mg/g); format: functional

Cc1c(=O)c(=O)c2c3c[nH]c4c(C)c(=O)c(=O)c(c5c[nH]c1c52)c43
Activity (Mus musculus [1]): Active
Activity (Mus musculus [2]): 0.68 U/mg
Activity (Mus musculus [3]): Dose-dependent effect
Activity (Mus musculus [4]): Dose-dependent effect
Activity (Mus musculus [5]): 56.64%
Activity (Mus musculus [6]): Active
Activity (Mus musculus [7]): Dose-dependent effect
Activity (Mus musculus [8]): 1.64 U/mg
Activity (Mus musculus [9]): Dose-dependent effect
Activity (Mus musculus [10]): 60.53 U/mg
Activity (Mus musculus [11]): 84.35 pg/mL
Activity (Mus musculus [12]): 1.72 mg/g
Activity (Mus musculus [13]): Active
Activity (Mus musculus [14]): Dose-dependent effect
Activity (Mus musculus [15]): Dose-dependent effect
Activity (Mus musculus [16]): Dose-dependent effect
Activity (Mus musculus [17]): Dose-dependent effect
Activity (Mus musculus [18]): 38.25 U/mg
Activity (Mus musculus [19]): 5.38 mg/g
Activity (Mus musculus [20]): 52.68%
Activity (Mus musculus [21]): Active
Activity (Mus musculus [22]): 76.47 U/mg
Activity (Mus musculus [23]): 4.84 mg/g

Source: ChEMBL document CHEMBL4257441, “Protection effect of intracellular melanin from Lachnum YM156 and Haikunshenxi capsule combination on adenine-induced chronic renal failure in mice” (Medchemcomm, 2017)
